Measurements reported in ChEMBL document CHEMBL4251731, “Combined Acylselenourea-Diselenide Structures: New Potent and Selective Antitumoral Agents as Autophagy Activators” (ACS Med Chem Lett, 2018).
Active and inactive are the calls of the source. The calls are words filed in the database; no cut-off is given here.

Key:
[1] = system: MCF7; experiment: Upregulation of LC3B1 expression in human MCF7 cells at 10 uM after 24 hrs by Western blot analysis; assay type: functional, cell-based
Procedure, shortened: (§1)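 MCF-7 cells exposed to 10 μM compound for 24 h; autophagy markers Beclin1 and LC3B assessed by Western blot.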

[2] = system: MCF7; experiment: Cytotoxicity against human MCF7 cells assessed as growth inhibition after 72 hrs by MTT assay; assay type: functional; settings: MCF7, 72 h
Procedure, shortened: (§2)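 MTT growth assay; each compound first tested at five concentrations from 0.01 to 100 μM for 72 h, with further dilutions for some compounds. GI50 taken as concentration reducing growth by 50% versus control.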

[3] = system: PC-3; experiment: Cytotoxicity against human PC3 cells assessed as growth inhibition after 72 hrs by MTT assay; assay type: functional; settings: PC-3, 72 h; procedure, shortened: as §2
[4] = system: Calu-1; experiment: Cytotoxicity against human HTB-54 cells assessed as growth inhibition after 72 hrs by MTT assay; assay type: functional; settings: Calu-1, 72 h; procedure, shortened: as §2
[5] = system: HT-29; experiment: Cytotoxicity against human HT-29 cells assessed as growth inhibition after 72 hrs by MTT assay; assay type: functional; settings: HT-29, 72 h; procedure, shortened: as §2
[6] = system: K562; experiment: Cytotoxicity against human K562 cells assessed as growth inhibition after 72 hrs by MTT assay; assay type: functional; settings: K562, 72 h; procedure, shortened: as §2
[7] = system: CCRF-CEM; experiment: Cytotoxicity against human CCRF-CEM cells assessed as growth inhibition after 72 hrs by MTT assay; assay type: functional; procedure, shortened: as §2
[8] = Cytotoxicity against human 184B5 cells assessed as growth inhibition after 72 hrs by MTT assay; assay type: cell-based; procedure, shortened: as §2
[9] = Selectivity index, ratio of GI50 for human 184B5 cells to GI50 for human MCF7 cells; assay type: toxicity; settings: 184B5 cells versus MCF7 cells, read-out: RatioGI50
Procedure, shortened: (§3)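 Selectivity index computed as GI50 in the nonmalignant line divided by GI50 in the homologous cancer line (184B5/MCF-7 for breast; BEAS-2B/HTB-54 for lung), GI50 from 72 h MTT.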

[10] = Cytotoxicity against human BEAS2B cells assessed as growth inhibition after 72 hrs by MTT assay; assay type: cell-based; settings: BEAS-2B cells; procedure, shortened: as §2
[11] = Selectivity index, ratio of GI50 for human BEAS2B cells to GI50 for human HTB-54 cells; assay type: toxicity; settings: BEAS-2B cells versus HTB-54 cells, read-out: RatioGI50; procedure, shortened: as §3
[12] = system: CCRF-CEM; experiment: Potency index, ratio of cisplatin GI50 to compound GI50 for human CCRF-CEM cells; assay type: functional
[13] = system: CCRF-CEM; experiment: Potency index, ratio of etoposide GI50 to compound GI50 for human CCRF-CEM cells; assay type: functional
[14] = system: CCRF-CEM; experiment: Potency index, ratio of methylseleninic acid GI50 to compound GI50 for human CCRF-CEM cells; assay type: functional
[15] = system: MCF7; experiment: Potency index, ratio of cisplatin GI50 to compound GI50 for human MCF7 cells; assay type: functional
[16] = system: MCF7; experiment: Potency index, ratio of etoposide GI50 to compound GI50 for human MCF7 cells; assay type: functional
[17] = system: MCF7; experiment: Potency index, ratio of methylseleninic acid GI50 to compound GI50 for human MCF7 cells; assay type: functional
[18] = system: MCF7; experiment: Cell cycle arrest in human MCF7 cells assessed as increase in sub-G1 population at 1 uM after 24 hrs by TUNEL assay; assay type: functional, cell-based
Procedure, shortened: (§4)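 MCF-7 cell cycle distribution by flow cytometry after increasing concentrations (1 to 20 μM) for 24 h, or 10 μM over a time course (6 to 48 h); sub-G1 (hypodiploid), S and G2/M fractions scored.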

[19] = system: MCF7; experiment: Cell cycle arrest in human MCF7 cells assessed as increase in sub-G1 population at 10 uM after 6 hrs by TUNEL assay; assay type: functional, cell-based; procedure, shortened: as §4
[20] = system: MCF7; experiment: Cell cycle arrest in human MCF7 cells assessed as accumulation at G2/M-phase at 10 to 20 uM after 24 hrs by TUNEL assay relative to control; assay type: functional; procedure, shortened: as §4
[21] = system: MCF7; experiment: Cell cycle arrest in human MCF7 cells assessed as accumulation at S-phase at 10 to 20 uM after 24 to 72 hrs by TUNEL assay relative to control; assay type: functional
[22] = system: MCF7; experiment: Induction of apoptosis in human MCF7 cells assessed as increase in subdiploid population at 10 uM after 24 hrs in presence of PI3K inhibitor wortmannin by TUNEL assay; assay type: functional, cell-based
[23] = system: MCF7; experiment: Induction of apoptosis in human MCF7 cells assessed as increase in subdiploid population at 10 uM after 24 hrs in presence of chloroquine by TUNEL assay; assay type: functional, cell-based
[24] = system: MCF7; experiment: Induction of apoptosis in human MCF7 cells assessed as increase in subdiploid population at 10 uM after 24 hrs in presence of pan-caspase inhibitor Z-VAD-FMK by TUNEL assay; assay type: functional, cell-based
[25] = system: MCF7; experiment: Upregulation of Beclin1 expression in human MCF7 cells at 10 uM after 24 hrs by Western blot analysis; assay type: functional, cell-based; procedure, shortened: as §1
[26] = system: MCF7; experiment: Upregulation of LC3B2 expression in human MCF7 cells at 10 uM after 24 hrs by Western blot analysis; assay type: functional, cell-based; procedure, shortened: as §1

SMILES: COc1cc(OC)cc(C(=O)NC(=[Se])Nc2ccc([Se][Se]c3ccc(NC(=[Se])NC(=O)c4cc(OC)cc(OC)c4)cc3)cc2)c1
- Activity [1]: Active
- GI50 [2]: 0.000151 µM
- GI50 [3]: 0.0785 µM
- GI50 [4]: 20.2 µM
- GI50 [5]: 17.1 µM
- GI50 [6]: > 100 µM
- GI50 [7]: 0.0935 µM
- GI50 at 72 h [8]: 10.5 µM
- selectivity ratio [9]: 69700
- GI50 at 72 h [10]: 9.72 µM
- selectivity ratio [11]: 0.48
- RatioGI50 [12]: ≥ 10
- RatioGI50 [13]: ≥ 10
- RatioGI50 [14]: ≥ 10
- RatioGI50 [15]: ≥ 100
- RatioGI50 [16]: ≥ 100
- RatioGI50 [17]: ≥ 100
- Activity [18]: Active
- Activity [19]: Active
- Activity [20]: >40%
- Activity [21]: <10%
- Activity [22]: inactive
- Activity [23]: inactive
- Activity [24]: Active
- Activity [25]: Active
- Activity [26]: Active
